Test results: article PMC12560046 (RSC Chemical Biology, 2025)

What was measured:
[1] = test system: hepatitis B virus (HBV); details: HepAD38 cells, 1–10 μM; cited from earlier work
[2] = test system: hepatitis B virus (HBV); assay: Inhibition of HBsAg secretion in HBV-replicating HepAD38 cells; type: cell-based; details: for Inhibition of HBsAg secretion (in words): 5 μM, relative to vehicle 0.5% DMSO
Procedure, shortened: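 HepAD38 cells carry an integrated HBV genome under a tetracycline-regulated promoter, […]. Cells were treated with test compound. HBsAg secreted into the culture supernatant was quantified by ELISA. Selectivity index was taken as CC50/IC50.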

[3] = test system: hepatitis B virus (HBV); assay: Reduction of intracellular HBV rcDNA in HepAD38 cells; type: cell-based; details: qPCR, relative to 0.5% DMSO vehicle
[4] = test system: HepAD38 cells; assay: Cytotoxicity in HepAD38 cells; type: cell-based; details: read-out: Cytotoxicity CC50, MTS assay, 0 to 100 μM
[5] = Cytotoxicity in HepAD38 cells; type: cell-based; details: human, Cytotoxicity CC50, HepAD38 cells, MTS assay, 0 to 100 μM

Structure (SMILES)	Effect on cccDNA levels (in words) [1]	Inhibition of HBsAg secretion (in words) ([2]; HepAD38 cells)	Selectivity index: CC50/IC50 ([2]; HepAD38 cells, CC50 (MTS) / HBsAg IC50)	IC50 ([2]; Hepatitis B virus, HePAD38, read-out: HBsAg IC50) [µM]	rcDNA inhibition [%]: compound (5 μM) [3]	CC50 [4] [µM]	CC50 at 14 days [5] [µM]
C[C@@]1(CO)[C@H](O)CC[C@@]2(C)[C@H]1CC[C@H]1C[C@@H]3C[C@@]12CC[C@]3(O)CO [aphidicolin]	effectively reduces cccDNA levels in a dose-dependent manner	–	–	–	–	–	–
CC[C@]12C=CCN3CC[C@]4(C(=C(C(=O)OC)C1)Nc1ccccc14)[C@@H]32 [compound 6, tabersonine]	–	only modest inhibitory activity	2.86	14.6 ± 4.1	minimal or no effect	41.8 ± 3.1	–
CCOC(=O)C1=C[C@]2(CC)CCCN3CCc4c(n1c1ccccc41)[C@@H]32 [compound 8, vinpocetine]	–	negligible inhibitory effects	–	–	minimal or no effect	–	> 100
